Article PMC6424611 (Journal of molecular biology, 2019)
Where no end group is shown, it is not given here. The star is where a group is joined. Biotin = O=C1N[C@H]2[C@H](CS[C@H]2CCCCC(=O)*)N1; TTDS = NCCCOCCOCCOCCCNC(=O)CCC(=O)*

Tests used:
RhoA = assay: G-LISA RhoA activation assay; format: cell-based; conditions: ARHGEF12 mutants, n=4
ARHGEF12 = assay: NanoBiT protein-protein interaction assay; format: cell-based, human; conditions: RSK1–ARHGEF12 sensor, 20 ng/ml EGF, serum-starved HEK293T, 60 min
Method in brief: (§1)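 Full-length RSK1 (N-terminal SmBiT) is paired with an N-terminal LgBiT fusion of the partner: ARHGEF12 isoform 2, GOPC isoform 2, PARD3B 1–913, or SYNJ2BP. Sensors are transiently co-expressed in HEK293T cells, which are serum-starved for 20 h from 4 h post-transfection and assayed with Nano-Glo at 24 h. Steady-state signal is referenced to the wild-type pair. For the EGF response (20 ng/ml, 60 min), signal is normalized to initial luminescence and to unstimulated furimazine decay. At least 6 replicates.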

ERK2 = assay: NanoBiT protein-protein interaction assay; format: cell-based; conditions: RSK1–ERK2 sensor, 20 ng/ml EGF, serum-starved HEK293T, 60 min
Method in brief: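 Full-length RSK1 carries an N-terminal SmBiT tag, and full-length ERK2 is fused to LgBiT. HEK293T cells (DMEM, 10% FBS) are seeded at 2×10^4/well 24 h before FuGene HD co-transfection, then starved for 20 h in CO2-independent medium from 4 h post-transfection. After 20 ng/ml EGF, Nano-Glo luminescence is followed for 60 min and normalized to initial signal and to furimazine decay in unstimulated cells. At least 6 biological replicates.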

MAGI1 = assay: NanoBiT protein-protein interaction assay; format: cell-based, human; conditions: RSK1–MAGI1 sensor, 20 ng/ml EGF, serum-starved HEK293T, 60 min
Method in brief: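 Full-length RSK1 (N-terminal SmBiT) is co-expressed with full-length MAGI1–LgBiT in HEK293T cells by FuGene HD transfection, then serum-starved for 20 h in CO2-independent medium. Cells are read with Nano-Glo 24 h post-transfection. Steady-state luminescence of mutant sensors is referenced to the wild-type pair. For the 20 ng/ml EGF response, signal is followed for 60 min and normalized to initial luminescence and to furimazine decay in unstimulated cells. At least 6 biological replicates.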

SYNJ2BP = assay: NanoBiT protein-protein interaction assay; format: cell-based, human; conditions: RSK1–SYNJ2BP sensor, 20 ng/ml EGF, serum-starved HEK293T, 60 min
Method in brief: as §1

PARD3B = assay: NanoBiT protein-protein interaction assay; format: cell-based, human; conditions: RSK1–PARD3B sensor, 20 ng/ml EGF, serum-starved HEK293T, 60 min
Method in brief: as §1

GOPC = assay: NanoBiT protein-protein interaction assay; format: cell-based, human; conditions: RSK1–GOPC sensor, 20 ng/ml EGF, serum-starved HEK293T, 60 min
Method in brief: as §1

GORASP2 PDZ = assay: surface plasmon resonance; format: binding, human; conditions: internal standard; biotinylated HPV16 E6 peptide immobilized; steady state
Method in brief: (§2)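 Biacore SPR on a CM5 chip. Streptavidin was immobilized by EDC coupling, then biotinylated HPV16 E6 peptide was captured and extensively washed. Tandem Ni/MBP-purified MBP-PDZ domains were then injected. The E6 peptide served as an internal standard.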

PARD3B-1 PDZ [1] = biological target: T1, PARD3B-1 PDZ (Homo sapiens, UniProt Q8TEW8); assay: surface plasmon resonance; format: binding; conditions: internal standard; biotinylated HPV16 E6 peptide immobilized; steady state
T1 sequence (Q8TEW8 201-289 limits assumed): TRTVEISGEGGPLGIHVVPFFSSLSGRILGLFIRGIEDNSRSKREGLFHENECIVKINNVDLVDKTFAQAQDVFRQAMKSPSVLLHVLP
Method in brief: as §2

PDZD7-3 PDZ = biological target: T2, PDZD7-3 PDZ (Homo sapiens, UniProt Q9H5P4); assay: surface plasmon resonance; format: binding; conditions: internal standard; biotinylated HPV16 E6 peptide immobilized; steady state
T2 sequence (Q9H5P4 862-934 limits assumed): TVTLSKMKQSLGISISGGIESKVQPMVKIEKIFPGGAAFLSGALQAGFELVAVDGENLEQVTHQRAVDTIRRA
Method in brief: as §2

MAST1 PDZ = biological target: T3, MAST1 PDZ (Homo sapiens, UniProt Q9Y2H9); assay: surface plasmon resonance; format: binding; conditions: internal standard; biotinylated HPV16 E6 peptide immobilized; steady state
T3 sequence (Q9Y2H9 967-1055 limits assumed): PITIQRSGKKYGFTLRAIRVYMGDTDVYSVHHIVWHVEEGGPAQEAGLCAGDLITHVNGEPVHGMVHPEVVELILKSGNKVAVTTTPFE
Method in brief: as §2

SNTG2 PDZ = biological target: T4, SNTG2 PDZ (Homo sapiens, UniProt Q9NY99); assay: surface plasmon resonance; format: binding; conditions: internal standard; biotinylated HPV16 E6 peptide immobilized; steady state
T4 sequence (Q9NY99 73-156 limits assumed): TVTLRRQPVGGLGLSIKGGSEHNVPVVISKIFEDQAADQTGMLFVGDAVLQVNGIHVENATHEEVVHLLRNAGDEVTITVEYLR
Method in brief: as §2

GRID2IP-2 PDZ [2] = biological target: T5, GRID2IP-2 PDZ (Homo sapiens, UniProt A4D2P6); assay: surface plasmon resonance; format: binding; conditions: internal standard; biotinylated HPV16 E6 peptide immobilized; steady state
Method in brief: as §2

SNX27 PDZ [3] = biological target: T6, SNX27 PDZ (Homo sapiens, UniProt Q96L92); assay: surface plasmon resonance; format: binding; conditions: internal standard; biotinylated HPV16 E6 peptide immobilized; steady state
HTRA1 PDZ = HTRA1 PDZ (Homo sapiens, UniProt Q92743); assay: surface plasmon resonance; format: binding; conditions: internal standard; biotinylated HPV16 E6 peptide immobilized; steady state
Method in brief: as §2

GOPC PDZ = GOPC PDZ (Homo sapiens, UniProt Q9HD26); assay: surface plasmon resonance; format: binding; conditions: internal standard; biotinylated HPV16 E6 peptide immobilized; steady state
[4] = test system: first PDZ domain of NHERF (EBP50); assay: holdup assay; format: binding, human
ARHGEF12 PDZ = biological target: T7, ARHGEF12 PDZ (Homo sapiens, UniProt Q9NZN5); assay: holdup assay; format: binding; conditions: words
T7 sequence (Q9NZN5 72-151 limits assumed): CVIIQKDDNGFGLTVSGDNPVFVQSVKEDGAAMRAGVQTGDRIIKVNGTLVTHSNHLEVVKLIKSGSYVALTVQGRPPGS
Method in brief: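 Automated holdup against N-terminally biotinylated (TTDS linker) RSK1 725–735 peptides, unphosphorylated and phosphorylated, in triplicate. PDZome v2 clones were codon-optimized and expressed in E. coli, with soluble lysate adjusted to ~4 μM. BI is the PDZ fraction depleted from the fluid phase.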

PARD3B-1 PDZ [5] = biological target: T1, PARD3B-1 PDZ; assay: holdup assay; format: binding; conditions: words; PARD3B
Method in brief: (§3)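 Automated holdup in triplicate measured biotinylated (N-terminal TTDS linker) RSK1 725–735 peptides, unphosphorylated or phosphorylated, against E. coli-expressed PDZome v2 domains. Soluble lysate was adjusted to ~4 μM, giving 255 domains for the unphosphorylated and 252 for the phosphorylated peptide. Binding intensity (BI) is the fraction of PDZ depleted from the fluid phase. BI 0.2 was the high-confidence threshold.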

SNX27 PDZ [6] = biological target: T6, SNX27 PDZ; assay: holdup assay; format: binding; conditions: words
[7] = test system: first PDZ domain of Scribble; assay: holdup assay; format: binding, human
GRID2IP-2 PDZ [8] = biological target: T5, GRID2IP-2 PDZ; assay: holdup assay; format: binding; conditions: words; GRID2IP
Method in brief: as §3

T5 sequence (A4D2P6 279-356 limits assumed): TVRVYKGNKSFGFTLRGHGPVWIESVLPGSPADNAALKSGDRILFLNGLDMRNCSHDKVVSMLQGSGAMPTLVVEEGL
Sequence of HTRA1 PDZ (Q92743 365-467 limits assumed): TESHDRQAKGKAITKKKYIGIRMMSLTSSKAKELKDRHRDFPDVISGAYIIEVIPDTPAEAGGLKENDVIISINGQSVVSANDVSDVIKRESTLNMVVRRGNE

Compound: S1288E: ARHGEF12 mutant mimicking the RSK1 phosphorylation site
- decrease of RhoA signal by ARHGEF12 mutation (RhoA): 20%

Compound: EGF: epidermal growth factor (Sigma-Aldrich), 20 ng/ml (NSDSECPLSHDGYCLHDGVCMYIEALDKYACNCVVGYIGERCQYRDLKWWELR; UniProt P01133 971-1023, looked up)
- change in luminescence after EGF (ARHGEF12): decrease in luminescence
- change in luminescence after EGF (ERK2): time-modulated decrease of the luminescence signal
- change in luminescence after EGF (MAGI1): decrease in luminescence
- change in luminescence after EGF (SYNJ2BP): increased luminescence
- change in luminescence after EGF (PARD3B): did not show any change
- change in luminescence after EGF (GOPC): decrease in luminescence

Compound: CC(C)C[C@H](NC(=O)[C@H](CCC(N)=O)NC(=O)[C@@H](NC(=O)[C@H](CCC(=O)O)NC(=O)[C@H](CCCNC(=N)N)NC(=O)[C@H](CCCNC(=N)N)NC(=O)[C@@H](NC(=O)[C@H](CCCNC(=N)N)NC(=O)[C@H](CO)NC(=O)[C@@H](N)CO)[C@@H](C)O)[C@@H](C)O)C(=O)O [HPV16 E6]
- KD, SPR, HPV16 E6 (GORASP2 PDZ): no binding
- KD, SPR, HPV16 E6 (PARD3B-1 PDZ [1]): no binding
- KD, SPR, HPV16 E6 (PDZD7-3 PDZ): no binding
- KD, SPR, HPV16 E6 (MAST1 PDZ): no binding
- KD, SPR, HPV16 E6 (SNTG2 PDZ): no binding
- KD, SPR, HPV16 E6 (GRID2IP-2 PDZ [2]): no binding
- KD, SPR, HPV16 E6 (SNX27 PDZ [3]): no binding
- KD, SPR, HPV16 E6 (HTRA1 PDZ): no binding
- KD, SPR, HPV16 E6 (GOPC PDZ): no binding

Compound: RSK1 PBM: PDZ binding motif of the RSK1 C-terminal tail ({Biotin-TTDS}-RRVRKLPSTTL)
- interaction detected [4]: did not detect any interaction
- effect of phosphorylation on binding (ARHGEF12 PDZ): mostly eliminated
- affinity to both states of the RSK1 PBM (PARD3B-1 PDZ [5]): comparable affinities to both states
- effect of phosphorylation on binding (SNX27 PDZ [6]): promoted by phosphorylation
- BI [7]: 0.17–0.18
- effect of phosphorylation on binding (GRID2IP-2 PDZ [8]): mostly eliminated
